In ChEMBL document CHEMBL1142419, “Antimycobacterial activities of novel 2-(sub)-3-fluoro/nitro-5,12-dihydro-5-oxobenzothiazolo[3,2-a]quinoline-6-carboxylic acid” (Bioorg Med Chem, 2008):
Values after ≈ are worked out from the molar mass of the structure shown.

Tests used:
[1] = system: Mycobacterium tuberculosis; assay: Antimycobacterial activity against Mycobacterium tuberculosis H37Rv by agar dilution method; type: functional
How it was run: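 MIC by agar dilution on Middlebrook 7H11 agar supplemented with OADC, following an NCCLS-like procedure, run in duplicate. The MDR-TB clinical isolate was resistant to isoniazid, rifampicin, ethambutol and ofloxacin.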

[2] = system: Mycolicibacterium smegmatis; assay: Antimycobacterial activity against Mycobacterium smegmatis MC2 by agar dilution method; type: functional
How it was run: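 Agar dilution on Middlebrook 7H11 agar supplemented with OADC, following an NCCLS-like procedure; MIC determined in duplicate against M. smegmatis ATCC 14468 (MC²).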

Vero = assay: Cytotoxicity against african green monkey Vero cells after 72 hrs by MTT assay; type: cell-based; conditions: Chlorocebus sabaeus
How it was run: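 Vero mammalian cells were exposed to compounds for 72 h, with testing at 62.5 µg/ml. Viability was read as cellular conversion of MTT to formazan (non-radioactive cell proliferation kit), and IC50 was reported.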

[3] = Inhibition of Mycobacterium smegmatis DNA gyrase supercoiling activity; design: species or system Mycolicibacterium smegmatis
Mus musculus [4] = assay: Phototoxicity in Swiss albino mouse assessed as ear thickness at 140 mg/kg, po after 4 hrs of irradiation; type: organism-based; design: dose 140 mg/kg, route oral; conditions: in vivo
How it was run: (§1)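 Female Swiss albino mice (about 2 months, 20–25 g), fasted at least 18 h, received a single oral gavage of 140 mg/kg. Groups: six per group; lomefloxacin HCl 140 mg/kg; vehicle 0.5% aqueous sodium carboxymethylcellulose at 10 ml/kg. Mice were UV-irradiated for 4 h (about 18 J/cm²). Both ears were scored for erythema, edema and ear thickness (left/right averaged) pre-dose, at end of irradiation, and at about 24, 48, 72 and 96 h. Ear thickness change from baseline was tested by Student's t-tests.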

Mus musculus [5] = assay: Phototoxicity in Swiss albino mouse assessed as ear thickness at 140 mg/kg, po after 24 hrs of irradiation; type: organism-based; design: dose 140 mg/kg, route oral; conditions: in vivo; how it was run: as §1
Mus musculus [6] = assay: Phototoxicity in Swiss albino mouse assessed as ear thickness at 140 mg/kg, po after 48 hrs of irradiation; type: organism-based; design: dose 140 mg/kg, route oral; conditions: in vivo; how it was run: as §1
Mus musculus [7] = assay: Phototoxicity in Swiss albino mouse assessed as ear thickness at 140 mg/kg, po after 72 hrs of irradiation; type: organism-based; design: dose 140 mg/kg, route oral; conditions: in vivo; how it was run: as §1
Mus musculus [8] = assay: Phototoxicity in Swiss albino mouse assessed as ear thickness at 140 mg/kg, po after 96 hrs of irradiation; type: organism-based; design: dose 140 mg/kg, route oral; conditions: in vivo; how it was run: as §1
Mus musculus [9] = assay: Phototoxicity in Swiss albino mouse assessed as erythema incidence at 140 mg/kg, po after 4 hrs of irradiation; type: organism-based; design: dose 140 mg/kg, route oral; conditions: in vivo; how it was run: as §1
Mus musculus [10] = assay: Phototoxicity in Swiss albino mouse assessed as erythema incidence at 140 mg/kg, po after 24 hrs of irradiation; type: organism-based; design: dose 140 mg/kg, route oral; conditions: in vivo; how it was run: as §1
Mus musculus [11] = assay: (§2) Phototoxicity in Swiss albino mouse assessed as erythema incidence at 140 mg/kg, po after 48 hrs of irradiation; type: organism-based; design: dose 140 mg/kg, route oral; conditions: in vivo; how it was run: as §1
Mus musculus [12] = assay: as §2; type: organism-based; design: dose 140 mg/kg, route oral; conditions: in vivo; how it was run: as §1; remark: listed apart in the source
Mus musculus [13] = assay: Phototoxicity in Swiss albino mouse assessed as erythema incidence at 140 mg/kg, po after 96 hrs of irradiation; type: organism-based; design: dose 140 mg/kg, route oral; conditions: in vivo; how it was run: as §1

SMILES | MIC [1] [µM] | MIC [2] [µM] | IC50 (Vero) [µM] | other results
CN1CCN(c2cc3c(cc2F)c(=O)c(C(=O)O)c2sc4ccccc4n23)CC1c1ccccc1 (stereo not drawn) | 12.8 (≈ 6.25 µg/mL) | 103 (≈ 50 µg/mL) | – | –
CC1CN(c2cc3c(cc2[N+](=O)[O-])c(=O)c(C(=O)O)c2sc4ccccc4n23)CC(C)O1 (stereo not drawn) | 6.9 (≈ 3.13 µg/mL) | 110 (≈ 50 µg/mL) | – | –
O=C(O)c1c(=O)c2cc([N+](=O)[O-])c(N3CCC4(CC3)OCCO4)cc2n2c1sc1ccccc12 | 1.62 (≈ 0.78 µg/mL) | 104 (≈ 50 µg/mL) | 130 | –
O=C(O)c1c(=O)c2cc([N+](=O)[O-])c(N3CCN(C(=O)c4ccco4)CC3)cc2n2c1sc1ccccc12 | 6.04 (≈ 3.13 µg/mL) | 48.2 (≈ 25 µg/mL) | – | –
CC(C)(C)OC(=O)NC1C2CN(c3cc4c(cc3F)c(=O)c(C(=O)O)c3sc5ccccc5n34)CC21 (stereo not drawn) | 0.37 (≈ 0.189 µg/mL) | 6.14 (≈ 3.13 µg/mL) | > 113 | IC50 [3]: 50 µg/mL (≈ 98.1 µM)
O=C(O)c1c(=O)c2cc(F)c(N3CCC(N4CCCCC4)CC3)cc2n2c1sc1ccccc12 | 0.39 (≈ 0.187 µg/mL) | 6.53 (≈ 3.13 µg/mL) | 130 | IC50 [3]: > 50 µg/mL
O=C(O)c1c(=O)c2cc(F)c(N3CCC(O)(c4ccc(Cl)cc4)CC3)cc2n2c1sc1ccccc12 | 0.36 (≈ 0.188 µg/mL) | 2.98 (≈ 1.56 µg/mL) | 120 | IC50 [3]: 40 µg/mL (≈ 76.5 µM); Activity (Mus musculus [4]): 0.32 mm; Activity (Mus musculus [5]): 0.31 mm; Activity (Mus musculus [6]): 0.29 mm; Activity (Mus musculus [7]): 0.32 mm; Activity (Mus musculus [8]): 0.3 mm; Activity (Mus musculus [9]): Non-toxic; Activity (Mus musculus [10]): Non-toxic; Activity (Mus musculus [11]): Non-toxic; Activity (Mus musculus [12]): Non-toxic; Activity (Mus musculus [13]): Non-toxic
Cc1onc(-c2c(F)cccc2F)c1C(=O)N1CCN(c2cc3c(cc2F)c(=O)c(C(=O)O)c2sc4ccccc4n23)CC1 | 2.52 (≈ 1.56 µg/mL) | 40.4 (≈ 25 µg/mL) | – | –
CCn1cc(C(=O)O)c(=O)c2cc(F)c(N3CCNC(C)C3)c(F)c21 (stereo not drawn) [LOMEFLOXACIN] | – | – | – | Activity (Mus musculus [4]): 0.4 mm; Activity (Mus musculus [5]): 0.48 mm; Activity (Mus musculus [6]): 0.53 mm; Activity (Mus musculus [7]): 0.64 mm; Activity (Mus musculus [8]): 0.6 mm; Activity (Mus musculus [9]): Toxic; Activity (Mus musculus [10]): Toxic; Activity (Mus musculus [11]): Toxic; Activity (Mus musculus [12]): Toxic; Activity (Mus musculus [13]): Toxic
O=C(O)c1cn2c(n1)CN(c1cc3c(cc1F)c(=O)c(C(=O)O)c1sc4ccccc4n13)CC2 | 3.26 (≈ 1.56 µg/mL) | 52.2 (≈ 25 µg/mL) | > 131 | –
CC(C)(C)NC(=O)C1c2ccccc2CCN1c1cc2c(cc1F)c(=O)c(C(=O)O)c1sc3ccccc3n12 (stereo not drawn) | 2.87 (≈ 1.56 µg/mL) | 46 (≈ 25 µg/mL) | 115 | –
COc1cc2c(cc1OC)CN(c1cc3c(cc1[N+](=O)[O-])c(=O)c(C(=O)O)c1sc4ccccc4n13)CC2 | 1.47 (≈ 0.781 µg/mL) | 47 (≈ 25 µg/mL) | 118 | –
O=C(O)c1c(=O)c2cc([N+](=O)[O-])c(N3CCC(O)(c4ccc(Cl)cc4)CC3)cc2n2c1sc1ccccc12 | 2.84 (≈ 1.56 µg/mL) | 90.9 (≈ 50 µg/mL) | 114 | –
O=C(O)c1c(=O)c2cc([N+](=O)[O-])c(N3CCN(C(c4ccccc4)c4ccc(Cl)cc4)CC3)cc2n2c1sc1ccccc12 (stereo not drawn) | 5.01 (≈ 3.13 µg/mL) | 40 (≈ 25 µg/mL) | 50 | –
CC(C)(C)NC(=O)C1c2ccccc2CCN1c1cc2c(cc1[N+](=O)[O-])c(=O)c(C(=O)O)c1sc3ccccc3n12 (stereo not drawn) | 2.73 (≈ 1.56 µg/mL) | 43.8 (≈ 25 µg/mL) | – | –
O=C(O)c1c(=O)c2cc(F)c(N3CCC(n4c(=O)[nH]c5cc(Cl)ccc54)CC3)cc2n2c1sc1ccccc12 | 2.77 (≈ 1.56 µg/mL) | 44.4 (≈ 25 µg/mL) | – | –
O=C(O)c1c(=O)c2cc([N+](=O)[O-])c(N3CCC(N4CCCCC4)CC3)cc2n2c1sc1ccccc12 | 3.08 (≈ 1.56 µg/mL) | 98.7 (≈ 50 µg/mL) | 61.7 | –
COc1ccc(CC2C3=C(CCCC3)CCN2c2cc3c(cc2F)c(=O)c(C(=O)O)c2sc4ccccc4n23)cc1 (stereo not drawn) | 5.5 (≈ 3.13 µg/mL) | 44 (≈ 25 µg/mL) | – | –

SMILES | MIC [1] [µM] | MIC [2] [µM] | IC50 (Vero) [µM] | other results
O=C(O)c1c(=O)c2cc([N+](=O)[O-])c(N3CCSCC3)cc2n2c1sc1ccccc12 | 7.09 (≈ 3.13 µg/mL) | 113 (≈ 50 µg/mL) | – | –
O=C(O)c1cn2c(n1)CN(c1cc3c(cc1[N+](=O)[O-])c(=O)c(C(=O)O)c1sc4ccccc4n13)CC2 | 1.54 (≈ 0.778 µg/mL) | 98.2 (≈ 49.6 µg/mL) | 124 | –
O=C(O)c1c(=O)c2cc(F)c(N3CCN(C(=O)C4COc5ccccc5O4)CC3)cc2n2c1sc1ccccc12 (stereo not drawn) | 1.39 (≈ 0.778 µg/mL) | 2.79 (≈ 1.56 µg/mL) | 112 | IC50 [3]: > 50 µg/mL
O=C(O)c1c(=O)c2cc(F)c(N3CCN(Cc4ccc5c(c4)OCO5)CC3)cc2n2c1sc1ccccc12 | 1.47 (≈ 0.781 µg/mL) | 5.89 (≈ 3.13 µg/mL) | > 118 | –
Cc1onc(-c2c(F)cccc2F)c1C(=O)N1CCN(c2cc3c(cc2[N+](=O)[O-])c(=O)c(C(=O)O)c2sc4ccccc4n23)CC1 | 4.85 (≈ 3.13 µg/mL) | 77.5 (≈ 50 µg/mL) | – | –
O=C(O)c1c(=O)c2cc([N+](=O)[O-])c(N3CCN(C(=O)C4COc5ccccc5O4)CC3)cc2n2c1sc1ccccc12 (stereo not drawn) | 10.7 (≈ 6.25 µg/mL) | 85.2 (≈ 50 µg/mL) | – | –
O=C(O)c1c(=O)c2cc(F)c(N3CCN(C(=O)c4ccco4)CC3)cc2n2c1sc1ccccc12 | 6.37 (≈ 3.13 µg/mL) | 50.9 (≈ 25 µg/mL) | – | –
CN1CCN(c2cc3c(cc2[N+](=O)[O-])c(=O)c(C(=O)O)c2sc4ccccc4n23)CC1c1ccccc1 (stereo not drawn) | 12.2 (≈ 6.25 µg/mL) | 97.2 (≈ 50 µg/mL) | – | –
O=C(O)c1c(=O)c2cc(F)c(N3CCC4(CC3)OCCO4)cc2n2c1sc1ccccc12 | 0.86 (≈ 0.391 µg/mL) | 6.89 (≈ 3.13 µg/mL) | > 138 | Activity (Mus musculus [4]): 0.3 mm; Activity (Mus musculus [5]): 0.31 mm; Activity (Mus musculus [6]): 0.3 mm; Activity (Mus musculus [7]): 0.28 mm; Activity (Mus musculus [8]): 0.3 mm; Activity (Mus musculus [9]): Non-toxic; Activity (Mus musculus [10]): Non-toxic; Activity (Mus musculus [11]): Non-toxic; Activity (Mus musculus [12]): Non-toxic; Activity (Mus musculus [13]): Non-toxic
CC(C)(C)OC(=O)NC1C2CN(c3cc4c(cc3[N+](=O)[O-])c(=O)c(C(=O)O)c3sc5ccccc5n34)CC21 (stereo not drawn) | 2.91 (≈ 1.56 µg/mL) | 93.2 (≈ 50 µg/mL) | 58.2 | –
COc1ccc(CC2C3=C(CCCC3)CCN2c2cc3c(cc2[N+](=O)[O-])c(=O)c(C(=O)O)c2sc4ccccc4n23)cc1 (stereo not drawn) | 10.5 (≈ 6.25 µg/mL) | 83.9 (≈ 50 µg/mL) | – | –
O=C(O)c1c(=O)c2cc([N+](=O)[O-])c(N3CCN(Cc4ccc5c(c4)OCO5)CC3)cc2n2c1sc1ccccc12 | 5.6 (≈ 3.13 µg/mL) | 44.8 (≈ 25 µg/mL) | 112 | –
O=C(O)c1c(=O)c2cc(F)c(N3CCSCC3)cc2n2c1sc1ccccc12 | 3.76 (≈ 1.56 µg/mL) | 7.55 (≈ 3.13 µg/mL) | – | –
O=C(O)c1c(=O)c2cc([N+](=O)[O-])c(N3CCC(n4c(=O)[nH]c5cc(Cl)ccc54)CC3)cc2n2c1sc1ccccc12 | 5.31 (≈ 3.13 µg/mL) | 84.8 (≈ 50 µg/mL) | – | –
COc1cc2c(cc1OC)CN(c1cc3c(cc1F)c(=O)c(C(=O)O)c1sc4ccccc4n13)CC2 | 1.55 (≈ 0.782 µg/mL) | 6.2 (≈ 3.13 µg/mL) | > 124 | –
CCN(CC)C(=O)C1CCCN(c2cc3c(cc2[N+](=O)[O-])c(=O)c(C(=O)O)c2sc4ccccc4n23)C1 (stereo not drawn) | 2.99 (≈ 1.56 µg/mL) | 95.7 (≈ 50 µg/mL) | 59.8 | –
CC1CN(c2cc3c(cc2F)c(=O)c(C(=O)O)c2sc4ccccc4n23)CC(C)O1 (stereo not drawn) | 7.34 (≈ 3.13 µg/mL) | 29.3 (≈ 12.5 µg/mL) | – | –
O=C(O)c1c(=O)c2cc(F)c(N3CCN(C(c4ccccc4)c4ccc(Cl)cc4)CC3)cc2n2c1sc1ccccc12 (stereo not drawn) | 2.61 (≈ 1.56 µg/mL) | 10.4 (≈ 6.25 µg/mL) | 104 | –
